Measurements collected from several papers.
Lines come from different studies, so protocols differ.
Target: Dual specificity protein kinase CLK2 (CLK2, Homo sapiens, UniProt P49760)

| SMILES | effect on | mode | method | tested at | endpoint | value |
| --- | --- | --- | --- | --- | --- | --- |
| Oc1cccc(-c2nc(N3CCOCC3)c3oc4ncccc4c3n2)c1 | enzyme activity | inhibitor |  | 10 µM | remaining activity | 25% |
| FC(F)(F)Oc1cccc(-c2cnc3ccc(-c4ccncc4)nn23)c1 | enzyme activity | inhibitor | radiometric | 5 µM | activity vs control | 0.623% |
| CCOCCn1cc(C(=O)Nc2ccc(-n3nc(-c4cccnc4)cc3C(F)(F)F)cn2)ccc1=O | cell-free assay |  | competition with immobilised ligand | 1 µM | remaining binding | 86% |
| COc1cc2ncnc(Nc3ccc(Oc4ccccc4)cc3C)c2cc1OC | enzyme activity | inhibitor |  | 1 µM | inhibition | 0% |
| CN1CC(Oc2cnc(C#N)cc2-c2ccn3nc(NC(=O)C4CC4)cc3c2)C1 | enzyme activity | inhibitor |  | 1 µM | inhibition | 1% |
| O=C(Nc1cnn(-c2csc(C(=O)NC3COC3)c2)c1)Nc1c(F)cccc1Cl | enzyme activity | inhibitor |  | 5 µM | remaining activity | 109% |
| CN1CCC2(CC1)NC(=O)c1c(c3ccc(Cl)c(Cl)c3n1C)C2C#N (racemic) | thermal stability |  | DSF | 10 µM | ΔTm | 1.9 °C |
| CN([C@@H]1CCc2c(CC(=O)O)c3cc(S(C)(=O)=O)ccc3n2C1)S(=O)(=O)c1ccc(F)cc1 | cell-free assay |  | competition with immobilised ligand | 1 µM | remaining binding | 100% |
| COc1cc(/C=C/C(=O)CC(=O)/C=C/c2ccc(O)c(OC)c2)ccc1O | enzyme activity | inhibitor |  | 1 µM | activity vs control | 48% |
| FC(F)c1nc2ccccc2n1-c1nc(N2CCOCC2)nc(N2CCOCC2)n1 | enzyme activity | inhibitor |  | 10 µM | remaining activity | 85% |
| CN(C)C1CCN(CC#Cc2nn(C3CCCC3)c3nc(NCc4ccccc4)ncc23)C1 (centres unmarked) | enzyme activity | inhibitor | FRET | 0.1 µM | inhibition | 8% |
| CS(=O)(=O)Nc1cccc(-c2csc(NC(=O)CSc3nc4nccnc4c(=O)n3CCc3ccccc3)n2)c1 | enzyme activity | inhibitor |  | 10 µM | inhibition | 11% |
| Cn1c2c(c3ccc(Cl)c(Cl)c31)C(C#N)C1(CCCCC1)NC2=O (racemic) | thermal stability |  | DSF | 10 µM | ΔTm | 2.1 °C |
| COc1cc(Cl)c(C(=O)N[C@@H](CN[C@H]2CC[C@@H](N)CC2)Cc2ccc(C#N)cc2)cc1-c1ccc(CN[C@H](C)c2ccc(C)cc2)o1 | enzyme activity | inhibitor |  | 1 µM | remaining activity | 92% |
| COCCOc1nc(-c2ccc(Cl)nc2)nc2c1CN(C(=O)c1ncn3ccccc13)CC2 | cell-free assay |  | competition with immobilised ligand | 0.1 µM | remaining binding | 100% |
| COc1cccc2c(NCc3ccccc3)nc(-n3c(N)nc4ccccc43)nc12 | target engagement in cells | inhibitor | chemoproteomics | 20 mM | inhibition | -12.9% |
| CC1(C)NC(=O)c2[nH]c3c(Cl)c(Cl)ccc3c2C1C#N (centres unmarked) | thermal stability |  | DSF | 10 µM | ΔTm | 2.7 °C |
| CC(C)(O)[C@H]1CC[C@H](Nc2ccc3ncc(-c4cccc(C(F)(F)F)c4)n3n2)CC1 | enzyme activity | inhibitor |  | 1 µM | remaining activity | 15.8% |

| SMILES | effect on | mode | method | tested at | endpoint | value |
| --- | --- | --- | --- | --- | --- | --- |
| Cc1ccc(NC(=O)c2ccc(C)c(C(F)(F)F)c2)cc1C#Cc1nn(C2CCC(O)CC2)c2ncnc(N)c12 (centres unmarked) | cell-free assay |  |  | 10 µM | remaining signal | 47% |
| Clc1ccc(Nc2nnc(Cc3ccncc3)c3ccccc23)cc1 | cell-free assay |  |  | 0.5 µM | remaining signal | 87.6% |
| Cc1cc(NC(=O)c2cccc3cc(-c4cccc5[nH]nc(N)c45)ccc23)ccc1F | enzyme activity | inhibitor |  | 0.1 µM | activity vs control | 95% |
| O=C(NCc1ncc(C(F)(F)F)cc1Cl)c1ccc2c(c1)C1(CCS(=O)(=O)CC1)[C@H](C1CC1)N2S(=O)(=O)c1ccc(F)cc1 | cell-free assay |  | competition with immobilised ligand | 1 µM | remaining binding | 100% |
| Cn1c2c(c3ccc(Cl)c(Cl)c31)C(C#N)C1(CCCC1)NC2=O (centres unmarked) | thermal stability |  | DSF | 10 µM | ΔTm | 1.7 °C |
| COc1ccc2c(O[C@@H]3C[C@H]4C(=O)N[C@]5(C(=O)O)CC5/C=C\CCCCC[C@H](NC(=O)OC5CCCC5)C(=O)N4C3)cc(-c3csc(NC(=O)C(C)C)n3)nc2c1C (some centres unmarked) | cell-free assay |  | competition with immobilised ligand | 1 µM | remaining binding | 100% |
| Cn1c2c(Cl)c(Cl)ccc2c2cn[nH]c(=O)c21 | thermal stability |  | DSF | 10 µM | ΔTm | 2 °C |
| COc1cc2ncnc(Nc3ccc(F)c(Cl)c3)c2cc1OCCCN1CCOCC1 | cell-free assay |  |  | 0.5 µM | remaining signal | 94.8% |
| Cn1cnc(Br)c1C1=CN(c2ncnc3[nH]cnc23)CCS1 | enzyme activity | inhibitor | radiometric | 50 nM | inhibition | 46.1% |
| CCCOc1ccc([C@@H]2[C@@H](C(=O)O)[C@H](c3ccc4c(c3)OCO4)CN2CC(=O)Nc2c(CC)cccc2CC)cc1 | cell-free assay |  | competition with immobilised ligand | 1 µM | remaining binding | 100% |
| O=C1NC(=O)c2cc(Nc3ccc(F)cc3)c(Nc3ccc(F)cc3)cc21 | cell-free assay |  |  | 0.5 µM | remaining signal | 88.1% |
| COc1cc(-c2cn(C3CCc4c(F)cccc4N(CC(F)(F)F)C3=O)nn2)ccc1-n1cnc(C)c1 (centres unmarked) | cell-free assay |  | competition with immobilised ligand | 1 µM | remaining binding | 100% |
| CS(=O)(=O)CCNCc1ccc(-c2ccc3ncnc(Nc4ccc(OCc5cccc(F)c5)c(Cl)c4)c3c2)o1 | cell-free assay |  |  | 0.5 µM | remaining signal | 95.1% |
| COc1cc(Nc2cnc(C#N)c(O[C@H](C)CN(C)C)n2)ncc1-c1cnn(C)c1 | enzyme activity | inhibitor | radiometric | 10 µM | remaining activity | 50% |
| CC(C)(C)c1nc(-c2cccc(NS(=O)(=O)c3c(F)cccc3F)c2F)c(-c2ccnc(N)n2)s1 | enzyme activity | inhibitor | radiometric | 1 µM | remaining activity | 98% |
| CC(C)CC(=O)N1CCc2nc(-c3ccc(Br)cc3)nc(N(C)Cc3ccccc3)c2C1 | cell-free assay |  | competition with immobilised ligand | 0.1 µM | remaining binding | 100% |
| Cc1ccc(C(=O)Nc2ccc(CN3CCN(C)CC3)c(C(F)(F)F)c2)cc1C#Cc1cnc2cccnn12 | enzyme activity | inhibitor |  | 23.5 nM | remaining activity | 94% |
